Laboratory results as given in ChEMBL document CHEMBL4428117, “Discovery of novel free fatty acid receptor 1 agonists bearing triazole core via click chemistry” (Bioorg Med Chem, 2016).

Experiments:
[1] = target: Free fatty acid receptor 1 (Homo sapiens) (UniProt O14842); assay: Agonist activity at human FFA1 receptor expressed in CHO cells assessed as intracellular calcium influx at 100 nM measured for 90 sec by Fluo-4-AM dye based FLIPR assay relative to control; format: functional, cell-based
Summary of the method: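 CHO cells stably expressing human FFA1 (NM_005303), 15 K cells/well, grown 12 h at 37 °C in 5% CO2, then HBSS wash. Ca2+ signal read by FLIPR for 90 s after addition. Activity = (test − vehicle)/(10 µM γ-linolenic acid − vehicle) × 100; mean of three independent experiments.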

[2] = 1-octanol-phosphate buffer distribution coefficient, log D of compound at 100 uM at pH 7.4 after 24 hrs by HPLC based shake flask method; format: physicochemical
Summary of the method: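 Final concentration 100 µM, diluted from 10 mM DMSO stock, in 1:1 0.01 M phosphate buffer pH 7.4 and 1-octanol. Shaken 700 rpm for 24 h, then 1 h phase separation. Octanol phase diluted ×10 before HPLC, buffer phase injected directly, each in duplicate. LogD = octanol/buffer peak area at 254 nm, corrected with two calibration points; three independent experiments.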

[3] = system: Mus musculus; assay: Hypoglycemic effect in normal ICR mouse assessed as decrease in plasma glucose level at 50 mg/kg, po administered as single dose 30 mins prior to glucose challenge by OGTT relative to control; format: functional, organism-based; conditions: TDE = time-dependent effect
Summary of the method: (§1)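 Ten-week-old male ICR mice, fasted 12 h, randomized n = 6 per group. Single oral dose in 0.5% CMC given 30 min before oral glucose 3 g/kg. Tail-vein blood glucose measured by test strips at −30, 0, 15, 30, 45, 60 and 120 min; AUC0-2h calculated; mean ± SEM, Student's t-test vs vehicle.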

[4] = system: Mus musculus; assay: Hypoglycemic effect in fasting STZ-induced type-2 diabetic C57BL/6 mouse assessed as decrease in blood glucose AUC (0 to 2 hrs) at 20 mg/kg, po administered as single dose 30 mins prior to glucose challenge measured by OGTT relative to control; format: functional; design: scale not given: the % may be the effect or the level left
Summary of the method: (§2)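 Male C57BL/6 mice on high-fat diet (45% kcal fat) for 4 weeks, then STZ 80 mg/kg i.p., then high-fat diet another 4 weeks. Fasting glucose ≥11.1 mmol/L taken as diabetic. Fasted 12 h, n = 6 per group. Oral dose in 0.5% CMC 30 min before oral glucose 2 g/kg. Tail-vein glucose by test strips at −30, 0, 15, 30, 45, 60 and 120 min; AUC0-2h; mean ± SEM.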

[5] = system: Mus musculus; assay: Hypoglycemic effect in normal ICR mouse assessed as decrease in blood glucose AUC (0 to 2 hrs) at 50 mg/kg, po administered as single dose 30 mins prior to glucose challenge by OGTT relative to control; format: functional; design: scale not given: the % may be the effect or the level left; summary of the method: as §1
[6] = system: Mus musculus; assay: Hypoglycemic effect in fasting STZ-induced type-2 diabetic C57BL/6 mouse assessed as decrease in blood glucose AUC (0 to 2 hrs) at 50 mg/kg, po administered as single dose 30 mins prior to glucose challenge by OGTT relative to control; format: functional; design: scale not given: the % may be the effect or the level left; summary of the method: as §2

Chain of Free fatty acid receptor 1 (Homo sapiens) (O14842 whole entry): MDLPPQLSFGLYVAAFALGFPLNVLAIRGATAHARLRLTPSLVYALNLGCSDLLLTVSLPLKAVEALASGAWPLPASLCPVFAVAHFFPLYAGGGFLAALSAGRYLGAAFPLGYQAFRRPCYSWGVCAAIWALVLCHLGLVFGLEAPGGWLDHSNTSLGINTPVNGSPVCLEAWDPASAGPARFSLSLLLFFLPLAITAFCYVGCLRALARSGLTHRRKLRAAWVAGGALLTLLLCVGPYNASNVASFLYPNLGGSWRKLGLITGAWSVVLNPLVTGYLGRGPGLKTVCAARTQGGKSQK

Compound	Activity [1]	logD at 24 h, 100 µM [2]	other results
O=C(O)CC1COc2cc(OCc3cn(-c4c(Cl)cccc4Cl)nn3)ccc21 (stereo unspecified)	21.7%	1.96	–
COc1cccc(-n2cc(COc3ccc4c(c3)OCC4CC(=O)O)nn2)c1 (stereo unspecified)	19.4%	–	–
O=C(O)CC1COc2cc(OCc3cn(-c4ccccc4Cl)nn3)ccc21 (stereo unspecified)	9.34%	–	–
O=C(O)COc1ccc(OCc2cn(-c3cccc(Cl)c3)nn2)cc1F	22.7%	–	–
O=C(O)CC1COc2cc(OCc3cn(-c4ccccc4)nn3)ccc21 (stereo unspecified)	0.76%	–	–
O=C(O)CC1COc2cc(OCc3cn(-c4ccc(OCc5ccccc5)cc4)nn3)ccc21 (stereo unspecified)	3.67%	–	–
O=C(O)CC1COc2cc(OCc3cn(-c4ccc(Cl)cc4)nn3)ccc21 (stereo unspecified)	24.7%	–	Activity [3]: Tde
COc1cccc(-n2cc(COc3ccc(OCC(=O)O)c(F)c3)nn2)c1	24.4%	0.52	Activity [3]: Tde
O=C(O)CC1COc2cc(OCc3cn(-c4ccccc4F)nn3)ccc21 (stereo unspecified)	6.69%	–	–
O=C(O)CC1COc2cc(OCc3cn(-c4cccc(Cl)c4)nn3)ccc21 (stereo unspecified)	22.8%	1.09	–
Cc1cc(OCCCS(C)(=O)=O)cc(C)c1-c1cccc(COc2ccc3c(c2)OC[C@H]3CC(=O)O)c1 [FASIGLIFAM]	–	–	Activity [4]: 32.5%
O=C(O)COc1ccc(OCc2cn(-c3ccccc3Cl)nn2)cc1F	11.3%	–	–
O=C(O)COc1ccc(OCc2cn(-c3c(Cl)cccc3Cl)nn2)cc1F	29.7%	2.16	Activity [3]: Tde; Activity [5]: 17.7%
Cc1ccc(Cl)cc1-n1cc(COc2ccc(OCC(=O)O)c(F)c2)nn1	36.1%	1.95	Activity [6]: 14.2%; Activity [3]: Tde; Activity [5]: 21.4%
Cc1ccc(Cl)cc1-n1cc(COc2ccc3c(c2)OCC3CC(=O)O)nn1 (stereo unspecified)	33.8%	2.08	Activity [3]: Tde; Activity [5]: 16.8%
COc1ccccc1-n1cc(COc2ccc(OCC(=O)O)c(F)c2)nn1	14.6%	–	–

The next lines start with results.

Activity [1]	logD at 24 h, 100 µM [2]	Compound	other results
7.62%	–	CCOc1ccc(-n2cc(COc3ccc(OCC(=O)O)c(F)c3)nn2)cc1	–
4.53%	–	CC(C)(C)c1ccc(-n2cc(COc3ccc(OCC(=O)O)c(F)c3)nn2)cc1	–
0.64%	–	O=C(O)COc1ccc(OCc2cn(-c3ccccc3)nn2)cc1	–
20.4%	0.92	O=C(O)COc1ccc(OCc2cn(-c3ccc(F)cc3)nn2)cc1F	–
16.4%	0.89	Cc1ccc(-n2cc(COc3ccc(OCC(=O)O)cc3)nn2)cc1	–
26.1%	1.37	O=C(O)COc1ccc(OCc2cn(-c3ccc(Cl)cc3)nn2)cc1F	Activity [3]: Tde
19.4%	–	O=C(O)COc1ccc(OCc2cn(-c3ccc(Cl)cc3)nn2)cc1	–
11.8%	–	Cc1cccc(-n2cc(COc3ccc(OCC(=O)O)cc3)nn2)c1	–
5.83%	-0.23	O=C(O)COc1ccc(OCc2cn(-c3ccccc3)nn2)cc1F	–
13.8%	–	O=C(O)COc1ccc(OCc2cn(-c3ccc(F)cc3)nn2)cc1	–
